Only some compounds are listed: those with a hit (about 1.9% of all), similar ones and a draw of the others.
HGIII-sPLA2 inh: Inhibits HGIII-sPLA2 liposome hydrolysis, primary screen; inhibition, % at 12.2 µM; AID 743126; 0.56% of 370,000 active; Q9NZ20; QFRET BODIPY PC-A2 liposome hydrolysis, fluorescence;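 active = inhibition above mean plus 3 SD of compounds lying within the high and low control bounds, cut at about 19% in these data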;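 note: 0% = median of test compound wells and 100% = no enzyme DMSO wells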
PLCg1 inh: PLC-gamma1 (human) inhibition, primary screen | P19174 | purified PLC-gamma1, fluorogenic substrate, fluorescence | inhibition, % at 12.2 µM | 0.84% of 370,000 active; in the data active = inhibition above about 9.5%
PLCb3 inh: PLC-beta3 (human) inhibition, primary screen | Purified PLC-beta3, fluorogenic substrate, fluorescence | inhibition, % at 12.2 µM | 0.18% of 370,000 active | AID 720704 | Q01970;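 note: 0% = median of compound wells on plate and 100% = full blocker control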
Tb MetRS inh: blocks T. brucei methionyl-tRNA synthetase activity; AID 624268; inhibition, % at 11.9 µM; 0.4% of 360,000 active; purified T. brucei MetRS, ATP depletion, Kinase-Glo luminescence;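 active = inhibition above a per-plate cutoff of the control wells' mean inhibition plus 3 SD, cut at about 5.5% in these data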;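 note: 0% = DMSO wells median and 100% = median of wells with control inhibitor compound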
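Dosing: 11.9 µM compound single dose, 0.9% DMSO; Assay system: purified T. brucei MetRS enzyme; Measured by: Kinase-Glo luciferase luminescence reporting remaining unconsumed ATP; Schedule: 15 min plus 2 h at 25 °C.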
PLCg1 ctr: counter-screen for PLC-beta3 inhibitors: inhibitors of human PLC-gamma1; shares compounds with PLCg1 inh; purified PLC-gamma1, fluorogenic substrate, fluorescence; inhibition, % at 12.3 µM; 3.1% of 3,300 active; AID 743258; in the data active = inhibition above about 9.5%
PLCb3 confirm: confirmation of human PLC-beta3 inhibitors | shares compounds with PLCg1 inh | purified PLC-beta3, fluorogenic substrate fluorescence | inhibition, % at 12.3 µM | 1% of 3,300 active
An asterisk follows results filed as active; x = no result given. Cut-off read from the data, not from the text of the source, unless noted: active = inhibition above about 11%; inactive = the rest.

SMILES | HGIII-sPLA2 inh | PLCg1 inh | PLCb3 inh | Tb MetRS inh | PLCg1 ctr | PLCb3 confirm
O=C1CCC(=O)N1c1ccc(CSc2nc3ccccc3[nH]2)cc1 | -4 | 11* | 3 | 0 | -9 | -3
C[C@H](CO)N1C[C@H](C)[C@@H](CN(C)C(=O)Nc2ccccc2)Oc2c(NS(=O)(=O)c3ccc(F)cc3)cccc2C1=O | 1 | 5 | 11* | 0 | -4 | -1
Cc1ccc2c(c1)-c1c(cnn1CC(=O)NCCc1ccc(Cl)cc1)CO2 | 3 | 0 | 0 | x | x | x
CCn1c(O)c(C2=NCCCC2)c2ccccc21 | 8 | 9.7* | 5 | -1 | 5 | 7
CN(C)c1ccc(C=C2C=C(c3ccccc3)OC2=O)cc1 | 8 | -61 | -73 | 0 | x | x
O=C(NCc1cccs1)C1CCC(CNS(=O)(=O)c2ccccc2)CC1 (stereo not given) | 1 | 12* | 5 | 0 | 4 | 5
COc1cccc(C(=O)NCCN2CCOCC2)c1 | -7 | 2 | 1 | -1 | x | x
Cc1cc[n+](-c2[nH]c(=O)sc2/C=N/N=C(\[O-])c2ccccc2)cc1 | 10 | 0 | -303 | 0 | x | x
CSCCC(NC(=O)c1ccccc1Cl)C(=O)NNC(=O)c1ccccc1O (stereo not given) | 10 | -33 | -32 | 0 | x | x
COc1ccccc1N1CCN(C(c2ccccc2Cl)c2nnnn2C(C)(C)C)CC1 (stereo not given) | x | x | x | 0 | x | x
COc1ccc(C(CNC(=O)c2cc3ccccc3o2)N2CCCC2)cc1 (stereo not given) | 6 | 11* | -12 | 0 | -8 | -4
O=C(NCc1ccccc1)C1=C[C@H](c2ccccc2)C[C@H](OCc2ccc(CO)cc2)O1 | -13 | 3 | 0 | 0 | x | x
CCCNC(=O)C[C@H]1CC[C@H]2[C@@H](COc3ccc(NC(=O)c4cncs4)cc3C(=O)N2C)O1 | -10 | 12* | 11* | x | 16* | 18*
CCSc1ccc([C@@H]2[C@H]3C(=O)N(C)C(=O)[C@H]3[C@]3(C(=O)OC)CCCCN23)cc1 | -21 | 10* | 3 | 0 | -6 | -4
Cc1ccc(C(=O)NC(=S)NNC(=O)c2ccc([N+](=O)[O-])cc2)cc1 | 7 | -28 | -39 | 0 | x | x
CCCCn1nnnc1C(c1ccccc1)N1CCN(c2ccccn2)CC1 (stereo not given) | -3 | -1 | 2 | -1 | x | x
COC(=O)C1=C(C)N(Cc2ccc(C(F)(F)F)cc2)C(=NCc2ccc(OC)cc2)NC1c1ccccc1C(F)(F)F (stereo not given) | 3 | 9.9* | 4 | x | -5 | -5
COC(=O)C1=C(C)N(Cc2cccc(C(F)(F)F)c2)C(=NCc2ccc(C(F)(F)F)cc2)NC1c1ccc(C(F)(F)F)cc1 (stereo not given) | -11 | 13* | 8 | x | 5 | 5
CC(=O)NC(Cc1ccc(F)cc1)C(=O)NC1CCN(C(=O)Nc2cccc(C)c2)CC1 (stereo not given) | 19 | 10* | -5 | 0 | 6 | 3
CCOC(=O)c1c(C)nc(C)c(C(=O)OCC)c1-c1ccc(Br)cc1 | 8 | 12* | 6 | -1 | -5 | -2
O=C(NNC(=O)c1ccncc1)Nc1ccc(N=Nc2ccccc2)cc1 | -36 | 12* | 0 | 0 | 7 | 9
O=C(NCC1CCN(Cc2ccc(Cl)cc2)CC1)C1CCCN(c2ncnc3c2nc2n3CCCCC2)C1 (stereo not given) | -30 | 11* | -7 | -1 | -3 | -2
O=C(NCc1ccccc1)OCCCN1C(=O)CCC12CCCCC2 | 2 | -2 | 1 | x | x | x
Cc1occc1-c1nnc(SCC(=O)Nc2ccncc2)n1-c1ccccc1 | -1 | 2 | -1 | x | x | x
CC[C@]12c3[nH]c4ccc(Cl)cc4c3CCN1C(=O)[C@@H](CC(=O)NCCN1CCOCC1)C[C@@H]2C(=O)N1CCN(C(=O)c2ccco2)CC1 | 4 | 13* | 10 | 0 | -8 | -2
SMILES | HGIII-sPLA2 inh | PLCg1 inh | PLCb3 inh | Tb MetRS inh | PLCg1 ctr | PLCb3 confirm
COc1cccc(COCCN2CCN(S(=O)(=O)c3ccc(C)cc3)CCC2=O)c1 | -1 | 12* | 10 | 0 | -7 | -4
COC(=O)[C@]12C[C@H](CC(=O)NCc3ccc(C)o3)C(=O)N(CCc3ccc(OC)c(OC)c3)C1=C[C@H](C(C)(C)C)O[C@@H]2C | -21 | 2 | 4 | x | x | x
Clc1ccc(OCCOCCN2CCCCC2)c(Br)c1 | -6 | 11* | 5 | 1 | -8 | 1
COC(=O)c1cc(-c2ccc(C)cc2)n[nH]1 | -5 | 10* | 4 | 0 | -6 | -3
Cc1cccc(NC(=O)Cn2nnc(-c3ccccc3F)n2)c1C | -4 | 6 | 4 | x | x | x
COc1ccc(OCc2nn3c(-c4ccco4)nnc3s2)cc1 | 7 | 1 | -1 | -1 | x | x
CC1C(c2ccccc2)OCCN1C(=S)NC(=O)c1ccccc1 (stereo not given) | -2 | 1 | 15* | 0 | -6 | -1
C#CCN(CC=C)C(=O)c1ccc2nc(C3CCCCC3)oc2c1 | -42 | 9.5* | 0 | 0 | -5 | -3
CN(C)/C=C1/N=C(c2ccccc2)OC1=O | -2 | 10* | 10 | -2 | 4 | 10
O=C(Nc1ccc(C(F)(F)F)cc1[N+](=O)[O-])O[C@H]1[C@H](Cc2ccccc2)NS(=O)(=O)[C@H]2C[C@@H]3C=C[C@]12O3 | -1 | 12* | 10 | 0 | -2 | -1
COCCNC(=O)C1CC(=O)N(C2CCCC2)C1 (stereo not given) | 3 | -1 | 5 | 0 | x | x
Fc1ccc(N2CCN(/C=C/c3nnnn3-c3ccccc3)CC2)cc1 | 2 | 0 | -1 | 0 | x | x
c1ccc(Cn2nnc3ccccc32)cc1 | 0 | 3 | -2 | 0 | x | x
Cc1[nH][nH]c(=O)c1C=NCc1cccnc1 | 6 | 11* | 7 | -1 | 1 | 3
CC1CCCCC1NC(=S)NC(=O)c1ccccc1Br (stereo not given) | 3 | 1 | 3 | 0 | x | x
O=S1(=O)c2cc(Cl)ccc2N2CC[C@H](C2)N1Cc1ccc(Cl)c(Cl)c1 | 10 | -6 | -1 | x | x | x
COc1ccc(NC(=O)CN2CCC(C)CC2)cc1 | 5 | 12* | 9 | -1 | -6 | -2
C=C(C)[C@@H]1CC[C@]2(C(=O)O)CC[C@]3(C)C(CCC4[C@@]5(C)CC[C@H](O)C(C)(C)C5CC[C@]43C)C12 (stereo not given in full) | 13 | 9.5* | 7 | 0 | -3 | -1
CC(C)CN(CC(C)C)S(=O)(=O)c1cc([N+](=O)[O-])ccc1N1CCCCCC1 | -1 | -4 | -3 | 0 | x | x
Cc1ccc(Oc2ccc(Cl)cc2N)cc1 | 2 | -1 | 2 | 0 | x | x
CCCC1CCC2(CC1)CCC2OC(=S)Nc1cccc(I)c1 (stereo not given) | 2 | 1 | 2 | x | x | x
COc1ccc(S[C@@H](CCN2CC[C@H](C)CCC2=O)c2ccccc2)cc1 | -9 | 9.7* | 7 | 0 | -6 | -3

Screens (PubChem BioAssay)
